Measured values: paper PMC6904836 (International Journal for Parasitology: Drugs and Drug …, 2019)
Where “and” joins values, the source holds several entries; their conditions need not be identical. Identical values can stand only once.

How the values were obtained:
[1] = test system: L. major (NIH173 (MHOM/IR/-/173)); assay: Lesion cure model, BALB/c mice infected with luciferase-expressing L. major; type: in vivo; conditions: BID; for bioluminescence signal (parasite load) at the infection site: vs vehicle control
[2] = test system: L. guyanensis (MHOM/GY/06/PAB-3985-WR-2853/A Chan); assay: Luciferase amastigote macrophage assay in RAW 264.7; type: cell-based; conditions: Leishmania guyanensis, RAW264.7, 96 h, read-out: EC50 L. guyanensis
Method in brief: (§1)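 RAW 264.7 macrophages (10,000/well) were incubated 24 h at 37 °C/5% CO2, then infected with luciferase-transfected promastigotes in DMEM + 10% HiFBS. Promastigotes were maintained in Schneider's + 20% HiFBS at 22 °C. Compounds (DMSO stock 11.5 mM) ran from 10 μg/ml in 1:2 dilutions, 0.2% DMSO final, for 96 h at 37 °C. D-luciferin was added at 150 μg/mL final for 30 min before the luminescence read. Amphotericin B control was run in octuplicate.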

[3] = test system: L. major (MHOM/IL/SU73/WR779); assay: as above; type: cell-based; conditions: Leishmania major, RAW264.7, 96 h, read-out: EC50 L. major
Method in brief: as §1

in vitro = conditions: human
[4] = test system: L. tropica (MHOM/SU/74/K-27 WR-2995); assay: Luciferase amastigote macrophage assay in RAW 264.7; type: cell-based; conditions: Leishmania tropica, RAW264.7, 96 h, read-out: EC50 L. tropica
[5] = pH7.4; ref DNDi unpublished data; cited from earlier work
[6] = test system: L. major (MHOM/SA/85/JISH118); assay: L. major - BALB/c mouse model of CL; type: in vivo, BALB/c mice; conditions: for % reduction Lesion size / % reduction Parasite load: n = 5
[7] = study 1, 50 mg/kg PO, 5 days, day 11 post end of treatment
[8] = study 2, 50 mg/kg PO, 10 days, day 11 post end of treatment
[9] = study 2, 50 mg/kg PO, 10 days, day 80
[10] = 50 mg/kg/day, compared to the untreated control

**Q.** Which “lesion size reduction vs respective vehicle control” value ([1]; study 1, 25 mg/kg PO, 10 days, day 11 post end of treatment) does the source give for `O=[N+]([O-])c1cn2c(n1)O[C@@H](COc1ccc(-c3ccc(F)cc3)nc1)CC2` [DNDI-0690] here?
**A.** 89.8%

**Q.** And the “bioluminescence signal (parasite load) at the infection site” value ([1]; study 1, 25 mg/kg PO, 10 days)?
**A.** significantly reduce

**Q.** And the EC50 [2]?
**A.** 850 nM

**Q.** And the EC50 [3]?
**A.** 340 nM

**Q.** With `O=[N+]([O-])c1cn2c(n1)OC[C@H](Oc1ccc(OC(F)(F)F)cc1)C2` [DNDI-8219, (6 R)-2-Nitro-6-[4-(trifluoromethoxy)phenoxy]-6,7-dihydro-5 H-imidazo[2,1-b][1,3]oxazine] as the compound, how does the EC50 (in vitro) read?
**A.** > 200000 nM

**Q.** And the EC50 [2]?
**A.** 380 nM

**Q.** And the EC50 [3]?
**A.** 30 nM

**Q.** And the EC50 [4]?
**A.** 1200 nM

**Q.** With `Cc1c(C(=O)Nc2ccc3c(c2)B(O)OC3)nnn1-c1ccccn1` [DNDI-6148] as the compound, how does the “lesion size reduction vs respective vehicle control” value [1, 7] read?
**A.** 93.2%

**Q.** And the “mice clear of any detectable infection” value [1, 7]?
**A.** 1/5

**Q.** What about the “bioluminescence signal (parasite load) at the infection site” value ([1]; study 1, 50 mg/kg PO, 5 days) of the same compound?
**A.** significantly reduce

**Q.** What about the “mice cured (no visible lesion), no detectable parasite load by bioluminescence” value [1, 8] of the same compound?
**A.** 3/6

**Q.** And the “overall lesion size reduction compared to the average VC lesion size” value [1, 8]?
**A.** 99.3%

**Q.** What about the “mice cured, no detectable parasite load” value ([1]; study 2, 50 mg/kg PO, 10 days, day 18 post end of treatment) of the same compound?
**A.** 6/6

**Q.** And the “mice that had developed papules” value ([1]; study 2, 50 mg/kg PO, 10 days, day 61 post end of treatment)?
**A.** 0/5

**Q.** What about the “mice that had developed papules” value ([1]; study 2, 50 mg/kg PO, 10 days, day 74 post end of treatment) of the same compound?
**A.** 1/5

**Q.** And the average lesion size [1, 9]?
**A.** 1.98 mm^2

**Q.** What about the “mice that had developed lesions” value [1, 9] of the same compound?
**A.** 1/5

**Q.** What about the EC50 (in vitro) of the same compound?
**A.** 181000 nM

**Q.** What about the EC50 [2] of the same compound?
**A.** 50 nM

**Q.** And the EC50 [3]?
**A.** 70 nM

**Q.** What about the “distribution coefficient (log D), DNDi data” value [5] of the same compound?
**A.** 1.92

**Q.** And the “lesion size reduction” value [6, 10]?
**A.** no visible nodule

**Q.** And the “reduction of the parasite load as measured by qPCR” value [6, 10]?
**A.** ~2 log-fold

**Q.** And the “% reduction Lesion size” value ([6]; Oral, 12.5 mg/kg, BID, 10 days)?
**A.** 66.7%

**Q.** What about the “% reduction Parasite load” value ([6]; Oral, 12.5 mg/kg, BID, 10 days, qPCR day 11) of the same compound?
**A.** 92.35%

**Q.** And the “% reduction Lesion size” value ([6]; Oral, 25 mg/kg, BID, 10 days)?
**A.** 85.4%

**Q.** And the “% reduction Parasite load” value ([6]; Oral, 25 mg/kg, BID, 10 days, qPCR day 11)?
**A.** 98.49%

**Q.** And the “% reduction Lesion size” value ([6]; Oral, 50 mg/kg, BID, 5 days)?
**A.** 43.2%

**Q.** What about the “% reduction Parasite load” value ([6]; Oral, 50 mg/kg, BID, 5 days, qPCR) of the same compound?
**A.** 100.00%

**Q.** And the “% reduction Lesion size” value ([6]; Oral, 50 mg/kg, BID, 10 days)?
**A.** 100.0% and 75.7% and 91.9%

**Q.** What about the “% reduction Parasite load” value ([6]; Oral, 50 mg/kg, BID, 10 days, qPCR day 11, 50 mg/kg) of the same compound?
**A.** 99.56% and 100.00% and 98.41%

**Q.** And the “% reduction Lesion size” value ([6]; Oral, 50 mg/kg, QD, 10 days)?
**A.** 100.0%

**Q.** What about the “% reduction Parasite load” value ([6]; Oral, 50 mg/kg, QD, 10 days, qPCR day 11) of the same compound?
**A.** 97.73%

**Q.** What about the “% reduction Parasite load” value ([6]; Topical, Sat sol in PG-EtOH (1:1), 50 μl BID, 10 days, qPCR day 11) of the same compound?
**A.** 71.49% and 99.68%

**Q.** What about the EC50 [4] of the same compound?
**A.** 240 nM

**Q.** For `C[C@@H]1[C@H](O)[C@@H](C)/C=C/C=C/C=C/C=C/C=C/C=C/C=C/[C@H](O[C@@H]2O[C@H](C)[C@@H](O)[C@H](N)[C@@H]2O)C[C@@H]2O[C@](O)(C[C@@H](O)C[C@@H](O)[C@H](O)CC[C@@H](O)C[C@@H](O)CC(=O)O[C@H]1C)C[C@H](O)[C@H]2C(=O)O` [Amphotericin B, amphotericin B deoxycholate, reference compound], which EC50 [2] is on record?
**A.** 30 nM

**Q.** And the EC50 [3]?
**A.** 30 nM

**Q.** And the EC50 [4]?
**A.** 10 nM
